Experiments:
[1] = Oral bioavailability in Sprague-Dawley rat at 10 mg/kg; type: ADME, organism-based; conditions: in vivo
Outline: (§1)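 PK: overnight-fasted animals. Rat oral gavage 5 mL/kg in 40% HPβCD, serial tail-vein blood over 6 h. Dog oral gavage 1 mL/kg, monkey nasogastric 2 mL/kg, femoral-vein blood over 24 h. Plasma protein-precipitated with acetonitrile, LCMS/MS with internal standard; noncompartmental analysis, individual animals n = 3, mean ± SEM.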

[2] = Plasma clearance in cynomolgus monkey at 1 mg/kg, iv; type: ADME, organism-based, Macaca fascicularis; design: dose 1 mg/kg, route intravenous
Outline: (§2)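 IV PK: rats via lateral tail vein (1 mL/kg; 3% DMSO/30% Solutol/67% PBS), serial tail-vein blood over 6 h. Dogs and monkeys via saphenous vein (0.5 mL/kg in 40% HPβCD), femoral-vein blood over 24 h. Acetonitrile protein precipitation, LCMS/MS; noncompartmental parameters from individual animals, n = 3, mean ± SEM.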

[3] = Cmax in Sprague-Dawley rat at 10 mg/kg, po; type: ADME, organism-based; design: dose 10 mg/kg, route oral; conditions: in vivo
Outline: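 Rat PK. IV via the lateral tail vein, 1 mL/kg in 3% DMSO/30% Solutol/67% PBS, or oral gavage at 5 mL/kg in 40% HPβCD, after an overnight fast. Serial tail-vein blood was taken into heparin over 6 h. Plasma was acetonitrile-precipitated and analysed by LC-MS/MS. Parameters were noncompartmental, n = 3, mean ± SEM.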

[4] = Drug level in SCID mouse tumor xenografted with human KARPAS299 cells expressing NPM-ALK at 30 mg/kg, po after 12 hrs by LC-MS/MS analysis; type: ADME, organism-based, Neoplasm, KARPAS-299; design: dose 30 mg/kg, route oral; conditions: read-out: Drug uptake
[5] = Oral bioavailability in cynomolgus monkey at 10 mg/kg; type: ADME, organism-based, Macaca fascicularis; conditions: in vivo; outline: as §1
[6] = Cmax in rat at 55 mg/kg, po; type: ADME, organism-based; design: dose 55 mg/kg, route oral; conditions: in vivo
Outline: (§3)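 Rat oral dose escalation at 10, 30, 55 and 100 mg/kg. Gavage at 5 mL/kg in 40% HPβCD after an overnight fast. Serial tail-vein blood was drawn into heparinized tubes. Plasma was protein-precipitated with acetonitrile and assayed by LC-MS/MS. Cmax and AUC0–12 were derived noncompartmentally; n = 2 at 10 mg/kg.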

Focal adhesion kinase 1 = Focal adhesion kinase 1 (Homo sapiens, UniProt Q05397); experiment: Inhibition of human FAK
Outline: (§4)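 Commercial activity-assay panel of 259 kinases. Each kinase was first screened at 1 μM, and those inhibited by ≥90% went on to full IC50 determination.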

[7] = AUC in Beagle dog at 1 mg/kg, iv; type: ADME, organism-based, Canis lupus familiaris; design: dose 1 mg/kg, route intravenous; conditions: plasma
Outline: (§5)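 Dog and monkey PK. IV 0.5 mL/kg in 40% HPβCD via the saphenous vein. Oral dosing was 1 mL/kg by gavage in dogs and 2 mL/kg by nasogastric tube in monkeys, after an overnight fast. Serial femoral-vein blood was taken into heparin over 24 h. Plasma was acetonitrile-precipitated and analysed by LC-MS/MS. Parameters were noncompartmental, n = 3, mean ± SEM.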

[8] = target: Tyrosine-protein kinase Fer (Homo sapiens, UniProt P16591); experiment: Inhibition of human Fer
[9] = Half life in SCID mouse at 1 mg/kg, iv; type: ADME, organism-based; design: dose 1 mg/kg, route intravenous; conditions: in vivo
Outline: (§6)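 Mouse PK. IV via the lateral tail vein in 3% DMSO/30% Solutol/67% PBS, or oral gavage in 100% PEG400, 100 μL dose volume, after an overnight fast. Trunk blood was taken from three mice per time point over 6 h. Plasma was acetonitrile-precipitated and analysed by LC-MS/MS. Parameters were derived noncompartmentally.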

[10] = target: Mitogen-activated protein kinase kinase kinase kinase 2 (Homo sapiens, UniProt Q12851); experiment: Inhibition of human GCK
Outline: (§7)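 Millipore KinaseProfiler activity assays on a 259-kinase panel; kinases inhibited by ≥90% at 1 μM then taken to full IC50 determination.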

[11] = Half life in cynomolgus monkey at 10 mg/kg, po; type: ADME, organism-based, Macaca fascicularis; design: dose 10 mg/kg, route oral; conditions: in vivo; outline: as §5
Mus musculus [12] = experiment: Inhibition of NPM-ALK phosphorylation in human KARPAS299 cells xenografted in SCID mouse tumor at 30 mg/kg, po qd after 12 hrs by immunoblotting; type: functional; conditions: KARPAS-299, 12 h
Outline: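 SCID mice bearing sc Karpas-299 xenografts received a single 30 mg/kg oral dose. Phospho- and total NPM-ALK in tumour samples were detected by immunoblotting, and relative NPM-ALK phosphorylation was calculated.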

[13] = target: Ribosomal protein S6 kinase alpha-2 (Homo sapiens, UniProt Q15349); experiment: Inhibition of human Rsk3; outline: as §7
[14] = target: NUAK family SNF1-like kinase 1 (Homo sapiens) (UniProt O60285); conditions: 1 uM
[15] = Cmax in cynomolgus monkey at 10 mg/kg, po; type: ADME, organism-based, Macaca fascicularis; design: dose 10 mg/kg, route oral; conditions: in vivo; outline: as §5
[16] = target: Serine/threonine-protein kinase Chk2 (Homo sapiens, UniProt O96017); experiment: Inhibition of human CHK2; outline: as §4
[17] = target: Tyrosine-protein kinase Fes/Fps (Homo sapiens, UniProt P07332); experiment: Inhibition of human Fes; outline: as §7
[18] = AUC in cynomolgus monkey at 1 mg/kg, iv; type: ADME, organism-based, Macaca fascicularis; design: dose 1 mg/kg, route intravenous; conditions: plasma; outline: as §5
Activated CDC42 kinase 1 = Activated CDC42 kinase 1 (Homo sapiens, UniProt Q07912); experiment: Inhibition of human ACK1
[19] = AUC in SCID mouse at 10 mg/kg, po; type: ADME, organism-based; design: dose 10 mg/kg, route oral; conditions: plasma; outline: as §6
[20] = Tmax in SCID mouse at 10 mg/kg, po; type: ADME, organism-based; design: dose 10 mg/kg, route oral; conditions: in vivo
Outline: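 Mouse oral PK: overnight fast, gavage of 100 μL in 100% PEG400; trunk blood from three mice per time point over 6 h; plasma acetonitrile-precipitated and analysed by LCMS/MS, noncompartmental parameters.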

[21] = AUC (0 to 12 hrs) in rat 10 mg/kg, po; type: ADME, organism-based; design: time < 12 hr, dose 10 mg/kg, route oral; conditions: plasma; outline: as §3
Mus musculus [22] = experiment: Toxicity in SCID mouse xenografted with human KARPAS299 cells expressing NPM-ALK assessed as effect on body weight at 10 to 30 mg/kg, po bid; type: organism-based, KARPAS-299; design: dose 10-30 mg/kg, route oral; conditions: in vivo
Outline: (§8)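 Female SCID/beige mice (6–8 weeks), Karpas-299 cells implanted sc in left flank; at ~600 mm³ randomized (8–10/group), dosed orally in PEG400, 100 μL, b.i.d. for 12 days. Body weight every 2–3 days; plasma and tumor sampled 2 h after final dose, drug by LCMS/MS; Mann–Whitney rank sum statistics.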

[23] = Cmax in rat at 30 mg/kg, po; type: ADME, organism-based; design: dose 30 mg/kg, route oral; conditions: in vivo; outline: as §3
[24] = AUC (0 to 12 hrs) in rat 55 mg/kg, po; type: ADME, organism-based; design: time < 12 hr, dose 55 mg/kg, route oral; conditions: plasma; outline: as §3
[25] = Half life in CD-1 mouse at 1 mg/kg, iv; type: ADME, organism-based; design: dose 1 mg/kg, route intravenous; conditions: in vivo; outline: as §6
[26] = target: Ribosomal protein S6 kinase alpha-3 (Homo sapiens, UniProt P51812); experiment: Inhibition of human Rsk2; outline: as §7
[27] = Volume of distribution in Beagle dog at 1 mg/kg, iv; type: ADME, organism-based, Canis lupus familiaris; design: dose 1 mg/kg, route intravenous; conditions: in vivo; outline: as §2
[28] = Drug level in SCID mouse tumor xenografted with human KARPAS299 cells expressing NPM-ALK at 30 mg/kg, po after 24 hrs by LC-MS/MS analysis; type: ADME, organism-based, Neoplasm, KARPAS-299; design: dose 30 mg/kg, route oral; conditions: read-out: Drug uptake
[29] = Plasma concentration in SCID/beige mouse xenografted with human KARPAS299 cells expressing NPM-ALK at 30 mg/kg, po bid after 2 hrs post last dose by LC-MS/MS analysis; type: ADME, organism-based, KARPAS-299; design: dose 30 mg/kg, route oral; outline: as §8
[30] = Half life in CD-1 mouse at 10 mg/kg, po; type: ADME, organism-based; design: dose 10 mg/kg, route oral; conditions: in vivo; outline: as §6
[31] = target: Receptor-type tyrosine-protein kinase FLT3 (Homo sapiens) (UniProt P36888); conditions: 1 uM
Sequence of Receptor-type tyrosine-protein kinase FLT3 (Homo sapiens) (P36888 whole entry): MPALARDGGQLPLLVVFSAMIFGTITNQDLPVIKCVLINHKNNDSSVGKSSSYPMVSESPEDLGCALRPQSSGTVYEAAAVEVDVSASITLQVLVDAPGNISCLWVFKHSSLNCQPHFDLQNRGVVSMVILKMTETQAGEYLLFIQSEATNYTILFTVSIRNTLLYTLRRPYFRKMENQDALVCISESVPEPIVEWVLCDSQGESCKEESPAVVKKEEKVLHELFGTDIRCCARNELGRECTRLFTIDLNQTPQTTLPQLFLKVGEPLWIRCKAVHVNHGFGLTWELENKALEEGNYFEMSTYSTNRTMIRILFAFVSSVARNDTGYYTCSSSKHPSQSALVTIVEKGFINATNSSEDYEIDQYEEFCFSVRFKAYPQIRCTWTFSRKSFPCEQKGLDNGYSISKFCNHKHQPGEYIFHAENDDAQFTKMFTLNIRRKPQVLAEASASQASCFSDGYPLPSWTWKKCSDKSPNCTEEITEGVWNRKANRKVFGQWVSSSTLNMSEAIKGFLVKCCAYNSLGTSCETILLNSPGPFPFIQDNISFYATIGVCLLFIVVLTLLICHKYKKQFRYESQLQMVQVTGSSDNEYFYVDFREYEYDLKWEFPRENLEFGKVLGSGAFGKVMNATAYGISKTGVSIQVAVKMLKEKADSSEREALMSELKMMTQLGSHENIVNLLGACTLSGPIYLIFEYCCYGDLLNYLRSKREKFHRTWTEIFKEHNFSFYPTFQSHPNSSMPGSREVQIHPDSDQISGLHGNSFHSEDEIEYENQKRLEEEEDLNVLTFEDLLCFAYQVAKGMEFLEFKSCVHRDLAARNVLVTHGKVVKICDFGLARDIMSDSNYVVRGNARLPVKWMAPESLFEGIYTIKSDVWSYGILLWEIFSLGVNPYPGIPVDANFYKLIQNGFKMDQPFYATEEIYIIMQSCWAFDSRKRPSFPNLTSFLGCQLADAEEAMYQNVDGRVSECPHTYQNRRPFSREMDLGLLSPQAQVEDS

Sequence of Ribosomal protein S6 kinase alpha-3 (P51812 whole entry): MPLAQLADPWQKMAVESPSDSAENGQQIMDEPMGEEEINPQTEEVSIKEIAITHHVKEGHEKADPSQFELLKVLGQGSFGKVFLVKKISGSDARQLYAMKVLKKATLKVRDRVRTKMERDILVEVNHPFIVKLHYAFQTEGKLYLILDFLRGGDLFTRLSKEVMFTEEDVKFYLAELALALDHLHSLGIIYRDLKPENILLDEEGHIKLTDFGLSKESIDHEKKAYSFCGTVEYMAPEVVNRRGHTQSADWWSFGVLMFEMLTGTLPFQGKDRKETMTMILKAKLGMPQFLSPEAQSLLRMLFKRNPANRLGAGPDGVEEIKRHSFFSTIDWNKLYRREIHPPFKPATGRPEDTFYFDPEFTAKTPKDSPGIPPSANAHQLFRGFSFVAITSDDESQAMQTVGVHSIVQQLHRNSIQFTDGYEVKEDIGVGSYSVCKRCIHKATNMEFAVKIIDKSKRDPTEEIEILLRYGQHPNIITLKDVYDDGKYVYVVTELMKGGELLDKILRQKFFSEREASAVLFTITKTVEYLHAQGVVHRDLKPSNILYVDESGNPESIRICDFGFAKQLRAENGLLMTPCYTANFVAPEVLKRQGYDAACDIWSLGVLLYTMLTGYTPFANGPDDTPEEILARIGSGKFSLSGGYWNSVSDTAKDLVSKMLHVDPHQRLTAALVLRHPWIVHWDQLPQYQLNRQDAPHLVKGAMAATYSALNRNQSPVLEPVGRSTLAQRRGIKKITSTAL
Sequence of Tyrosine-protein kinase Fer (P16591 whole entry): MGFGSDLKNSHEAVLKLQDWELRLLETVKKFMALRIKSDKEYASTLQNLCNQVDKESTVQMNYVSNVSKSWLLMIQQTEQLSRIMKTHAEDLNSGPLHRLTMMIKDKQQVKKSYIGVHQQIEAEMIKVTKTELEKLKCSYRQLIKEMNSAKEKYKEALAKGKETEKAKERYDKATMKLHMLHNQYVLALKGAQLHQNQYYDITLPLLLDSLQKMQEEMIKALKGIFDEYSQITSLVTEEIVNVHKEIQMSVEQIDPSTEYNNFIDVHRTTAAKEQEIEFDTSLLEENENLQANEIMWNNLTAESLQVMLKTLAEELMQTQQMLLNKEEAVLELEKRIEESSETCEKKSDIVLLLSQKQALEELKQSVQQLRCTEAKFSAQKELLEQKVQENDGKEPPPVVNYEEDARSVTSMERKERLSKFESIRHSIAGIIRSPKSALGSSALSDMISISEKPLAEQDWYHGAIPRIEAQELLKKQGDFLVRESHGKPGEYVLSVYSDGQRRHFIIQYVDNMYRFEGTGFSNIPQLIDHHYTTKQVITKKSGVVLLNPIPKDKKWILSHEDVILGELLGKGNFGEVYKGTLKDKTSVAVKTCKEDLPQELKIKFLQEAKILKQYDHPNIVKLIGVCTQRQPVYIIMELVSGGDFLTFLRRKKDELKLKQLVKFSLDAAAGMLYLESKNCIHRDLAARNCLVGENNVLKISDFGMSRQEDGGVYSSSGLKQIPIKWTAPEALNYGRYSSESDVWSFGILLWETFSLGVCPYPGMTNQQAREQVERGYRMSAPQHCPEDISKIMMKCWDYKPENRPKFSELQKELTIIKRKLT
Sequence of Ribosomal protein S6 kinase alpha-2 (Q15349 whole entry): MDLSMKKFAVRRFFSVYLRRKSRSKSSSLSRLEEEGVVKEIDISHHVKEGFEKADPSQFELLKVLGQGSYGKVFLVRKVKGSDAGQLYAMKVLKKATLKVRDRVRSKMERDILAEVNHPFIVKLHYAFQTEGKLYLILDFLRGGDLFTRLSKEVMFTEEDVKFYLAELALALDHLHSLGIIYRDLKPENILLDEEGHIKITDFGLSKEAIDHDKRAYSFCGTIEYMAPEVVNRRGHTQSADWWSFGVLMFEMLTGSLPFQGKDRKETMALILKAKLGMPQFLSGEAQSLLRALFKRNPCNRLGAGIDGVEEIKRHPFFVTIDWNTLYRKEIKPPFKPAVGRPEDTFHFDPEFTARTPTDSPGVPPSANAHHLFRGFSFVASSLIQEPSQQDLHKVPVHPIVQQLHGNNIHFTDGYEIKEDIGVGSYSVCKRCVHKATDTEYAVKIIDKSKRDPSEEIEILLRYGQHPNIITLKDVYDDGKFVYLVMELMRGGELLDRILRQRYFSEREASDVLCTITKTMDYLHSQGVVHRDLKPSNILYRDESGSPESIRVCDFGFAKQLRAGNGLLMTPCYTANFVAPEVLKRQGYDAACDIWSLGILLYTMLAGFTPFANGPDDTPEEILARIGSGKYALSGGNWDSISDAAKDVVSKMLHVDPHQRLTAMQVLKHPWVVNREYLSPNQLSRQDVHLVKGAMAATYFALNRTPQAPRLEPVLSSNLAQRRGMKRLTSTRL
Sequence of Mitogen-activated protein kinase kinase kinase kinase 2 (Q12851 whole entry): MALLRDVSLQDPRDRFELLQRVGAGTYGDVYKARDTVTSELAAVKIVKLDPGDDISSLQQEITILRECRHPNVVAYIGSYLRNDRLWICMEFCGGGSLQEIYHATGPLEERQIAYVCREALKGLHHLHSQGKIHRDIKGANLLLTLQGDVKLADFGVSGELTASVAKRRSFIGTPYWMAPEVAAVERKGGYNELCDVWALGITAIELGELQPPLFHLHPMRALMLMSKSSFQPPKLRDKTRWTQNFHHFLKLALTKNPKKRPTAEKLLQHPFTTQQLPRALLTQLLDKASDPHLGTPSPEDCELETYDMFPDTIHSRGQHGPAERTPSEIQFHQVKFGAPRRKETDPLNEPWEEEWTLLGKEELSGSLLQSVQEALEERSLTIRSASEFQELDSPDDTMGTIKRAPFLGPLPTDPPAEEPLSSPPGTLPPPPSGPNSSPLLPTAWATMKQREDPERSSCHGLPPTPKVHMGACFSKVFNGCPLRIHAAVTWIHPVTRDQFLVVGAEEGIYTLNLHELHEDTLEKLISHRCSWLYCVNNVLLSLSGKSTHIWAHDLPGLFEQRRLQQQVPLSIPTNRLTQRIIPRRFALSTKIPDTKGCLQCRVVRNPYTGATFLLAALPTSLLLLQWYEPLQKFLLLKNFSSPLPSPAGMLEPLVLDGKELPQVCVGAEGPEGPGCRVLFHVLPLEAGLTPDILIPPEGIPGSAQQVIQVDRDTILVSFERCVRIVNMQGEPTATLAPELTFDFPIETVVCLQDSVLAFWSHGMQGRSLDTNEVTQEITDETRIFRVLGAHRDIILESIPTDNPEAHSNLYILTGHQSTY
Sequence of Tyrosine-protein kinase Fes/Fps (P07332 whole entry): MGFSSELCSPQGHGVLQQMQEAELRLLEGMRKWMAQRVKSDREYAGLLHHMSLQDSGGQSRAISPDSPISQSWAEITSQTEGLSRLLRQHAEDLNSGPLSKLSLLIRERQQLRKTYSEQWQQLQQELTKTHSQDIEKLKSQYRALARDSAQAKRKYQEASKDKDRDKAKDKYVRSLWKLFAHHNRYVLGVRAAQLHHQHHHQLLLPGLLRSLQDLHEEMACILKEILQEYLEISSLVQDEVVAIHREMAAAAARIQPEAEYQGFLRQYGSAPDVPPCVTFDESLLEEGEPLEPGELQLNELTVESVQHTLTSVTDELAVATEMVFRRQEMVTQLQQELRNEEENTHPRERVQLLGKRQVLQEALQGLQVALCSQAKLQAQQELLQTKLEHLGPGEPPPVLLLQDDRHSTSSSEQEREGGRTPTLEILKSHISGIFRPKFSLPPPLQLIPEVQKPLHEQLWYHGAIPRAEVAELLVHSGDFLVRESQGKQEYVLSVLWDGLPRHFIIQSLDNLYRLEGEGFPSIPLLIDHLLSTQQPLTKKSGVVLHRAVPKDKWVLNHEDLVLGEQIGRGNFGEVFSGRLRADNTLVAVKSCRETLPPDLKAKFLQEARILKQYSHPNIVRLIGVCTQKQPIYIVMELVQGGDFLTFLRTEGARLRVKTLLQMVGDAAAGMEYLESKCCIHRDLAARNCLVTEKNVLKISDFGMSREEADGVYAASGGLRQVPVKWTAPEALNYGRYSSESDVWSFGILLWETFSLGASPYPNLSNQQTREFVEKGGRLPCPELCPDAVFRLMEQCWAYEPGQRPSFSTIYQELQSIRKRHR

**Q.** For `COc1c(Nc2ncc(Cl)c(N[C@H]3[C@@H](C(N)=O)[C@@H]4C=C[C@H]3C4)n2)ccc2c1CC[C@@H](N1CCOCC1)CC2`, which bioavailability [1] is on record?
**A.** 50%

**Q.** And the clearance [2]?
**A.** 28 mL/min/kg

**Q.** And the Cmax [3]?
**A.** 599 ng/mL

**Q.** What about the concentration at 12 h [4] of the same compound?
**A.** 1460 ng/g

**Q.** What about the bioavailability [5] of the same compound?
**A.** 16%

**Q.** What about the Cmax [6] of the same compound?
**A.** 2250 ng/mL

**Q.** What about the IC50 (Focal adhesion kinase 1) of the same compound?
**A.** 0.133 µM

**Q.** What about the AUC [7] of the same compound?
**A.** 409 ng·h/mL

**Q.** And the IC50 [8]?
**A.** 0.085 µM

**Q.** What about the half-life [9] of the same compound?
**A.** 1.8 h

**Q.** And the IC50 [10]?
**A.** 0.06 µM

**Q.** What about the half-life [11] of the same compound?
**A.** 1.2 h

**Q.** And the inhibition in vivo at 30 mg/kg (Mus musculus [12])?
**A.** > 90%

**Q.** What about the IC50 [13] of the same compound?
**A.** 0.007 µM

**Q.** What about the inhibition [14] of the same compound?
**A.** > 90%

**Q.** What about the Cmax [15] of the same compound?
**A.** 170 ng/mL

**Q.** And the IC50 [16]?
**A.** 0.029 µM

**Q.** What about the IC50 [17] of the same compound?
**A.** 0.099 µM

**Q.** And the AUC [18]?
**A.** 615 ng·h/mL

**Q.** And the IC50 (Activated CDC42 kinase 1)?
**A.** 0.041 µM

**Q.** And the AUC [19]?
**A.** 21400 ng·h/mL

**Q.** What about the Tmax [20] of the same compound?
**A.** 1 h

**Q.** What about the AUC(0-t) at 12 h [21] of the same compound?
**A.** 2570 ng·h/mL

**Q.** And the Activity (Mus musculus [22])?
**A.** Non-toxic

**Q.** And the Cmax [23]?
**A.** 1010 ng/mL

**Q.** And the AUC(0-t) at 12 h [24]?
**A.** 24100 ng·h/mL

**Q.** What about the half-life [25] of the same compound?
**A.** 0.7 h

**Q.** And the IC50 [26]?
**A.** 0.013 µM

**Q.** And the Vd [27]?
**A.** 8.2 L/kg

**Q.** What about the concentration at 24 h [28] of the same compound?
**A.** 100 ng/g

**Q.** What about the concentration at 2 h [29] of the same compound?
**A.** 4270 ng/mL

**Q.** What about the half-life [30] of the same compound?
**A.** 2.3 h

**Q.** What about the inhibition [31] of the same compound?
**A.** > 90%

Source: ChEMBL document CHEMBL2062375, “Discovery of an orally efficacious inhibitor of anaplastic lymphoma kinase” (J Med Chem, 2012)
